Assay results from ChEMBL document CHEMBL1132624, “Guanidine derivatives as combined thromboxane A2 receptor antagonists and synthase inhibitors” (J Med Chem, 1999).

What follows are compounds tested against T1, Thromboxane A2 receptor (Homo sapiens, UniProt P21731) (assay: In vitro activity on thromboxane A2 receptor antagonism in gel filtered human platelets.).
T1 sequence (P21731 whole entry): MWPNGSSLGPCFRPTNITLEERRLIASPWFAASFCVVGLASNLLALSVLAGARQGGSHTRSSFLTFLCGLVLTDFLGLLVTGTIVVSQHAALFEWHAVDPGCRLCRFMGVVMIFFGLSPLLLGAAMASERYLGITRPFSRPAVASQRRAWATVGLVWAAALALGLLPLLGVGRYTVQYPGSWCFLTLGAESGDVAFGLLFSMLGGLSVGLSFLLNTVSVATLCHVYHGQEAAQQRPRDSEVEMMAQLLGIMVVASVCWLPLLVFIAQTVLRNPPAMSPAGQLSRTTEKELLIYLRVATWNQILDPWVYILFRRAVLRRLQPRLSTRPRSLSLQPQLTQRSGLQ
Format: functional
Procedure, shortened: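 Human gel-filtered platelets; competitive displacement of the high-affinity radioligand ³H-SQ 29,548 from the PGH2/TXA2 receptor; IC50 from displacement. Run at least in duplicate.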

IC50 [µM] | Structure (SMILES)
0.51 | CC(C)(C)/N=C(\NC#N)Nc1cccc(/C(=N/OCCCCC(=O)O)c2cccnc2)c1
0.081 | CC(C)(C)/N=C(\NC#N)Nc1cccc(/C(=C\CCC(=O)O)c2cccnc2)c1
0.83 | CC(C)(C)Nc1c(Nc2cccc(/C(=C\CCCC(=O)O)c3cccnc3)c2)c(=O)c1=O
0.11 | O=C(O)CCC/C=C(/c1cccnc1)c1cccc(N/C(=N\C2CCCC2)NC(=O)c2ccccc2)c1
0.44 | O=C(O)CCC/C=C(/c1cccnc1)c1cccc(N/C(=C/[N+](=O)[O-])NC2CCCCC2)c1
0.077 | CC(C)(C)/N=C(\NC#N)Nc1cccc(/C(=C\CCCCCC(=O)O)c2cccnc2)c1
0.33 | CC(C)(C)/N=C(\NC#N)Nc1cccc(/C(=C\CCCCC(=O)O)c2cccnc2)c1
0.003 | CC(C)(C)NC(Nc1cccc(/C(=C\CCCC(=O)O)c2cccnc2)c1)=C(C#N)C#N
1.3 | CC(C)(C)NC(=O)Nc1cccc(/C(=C\CCCC(=O)O)c2cccnc2)c1
21 | N#CN/C(=N/C1CC1)Nc1ccc(/C(=C\CCCC(=O)O)c2cccnc2)cc1
1.7 | N/C(=N/C1CCCC1)Nc1cccc(/C(=C\CCCC(=O)O)c2cccnc2)c1
0.083 | N#CN/C(=N/C12CC3CC(CC(C3)C1)C2)Nc1cccc(/C(=C\CCCC(=O)O)c2cccnc2)c1
1 | CN(C)CC/N=C(/NC#N)Nc1cccc(/C(=C\CCCC(=O)O)c2cccnc2)c1
0.016 | C/N=C(/NC#N)Nc1cccc(/C(=C\CCCC(=O)O)c2cccnc2)c1
0.31 | CC(C)(C)/N=C(\NC#N)Nc1cccc(/C(=N\OCCCCC(=O)O)c2cccnc2)c1
0.61 | CC(C)C/N=C(/NC(N)=O)Nc1cccc(/C(=C\CCCC(=O)O)c2cccnc2)c1
0.33 | CC(C)(C)/N=C(\Nc1cccc(/C(=C\CCCC(=O)O)c2cccnc2)c1)NS(C)(=O)=O
0.12 | CN(C)/C(=N/c1cccc(/C(=C\CCCC(=O)O)c2cccnc2)c1)NC#N
0.038 | CC(C)(C)/N=C(/S)Nc1cccc(/C(=C\CCCC(=O)O)c2cccnc2)c1
0.047 | N#CN/C(=N/C1CCCCC1)Nc1cccc(/C(=C\CCCC(=O)O)c2cccnc2)c1
0.13 | N#CN/C(=N/Cc1cccnc1)Nc1cccc(/C(=C\CCCC(=O)O)c2cccnc2)c1
0.3 | CC(C)C/N=C(\Nc1cccc(/C(=C\CCCC(=O)O)c2cccnc2)c1)Nc1nn[nH]n1
0.035 | N#CN/C(N)=N\c1cccc(/C(=C\CCCC(=O)O)c2cccnc2)c1
0.032 | N#CN/C(=N/Cc1ccccc1)Nc1cccc(/C(=C\CCCC(=O)O)c2cccnc2)c1
2.6 | CC(C)(C)/N=C(\NC#N)Nc1cccc(/C(=C/CCCC(=O)O)c2cccnc2)c1

Each compound was assayed against T2, Thromboxane-A synthase (Homo sapiens, UniProt P24557) (assay: In vitro activity on thromboxane A2 synthase inhibition in gel filtered human platelets.).
T2 sequence (P24557 whole entry): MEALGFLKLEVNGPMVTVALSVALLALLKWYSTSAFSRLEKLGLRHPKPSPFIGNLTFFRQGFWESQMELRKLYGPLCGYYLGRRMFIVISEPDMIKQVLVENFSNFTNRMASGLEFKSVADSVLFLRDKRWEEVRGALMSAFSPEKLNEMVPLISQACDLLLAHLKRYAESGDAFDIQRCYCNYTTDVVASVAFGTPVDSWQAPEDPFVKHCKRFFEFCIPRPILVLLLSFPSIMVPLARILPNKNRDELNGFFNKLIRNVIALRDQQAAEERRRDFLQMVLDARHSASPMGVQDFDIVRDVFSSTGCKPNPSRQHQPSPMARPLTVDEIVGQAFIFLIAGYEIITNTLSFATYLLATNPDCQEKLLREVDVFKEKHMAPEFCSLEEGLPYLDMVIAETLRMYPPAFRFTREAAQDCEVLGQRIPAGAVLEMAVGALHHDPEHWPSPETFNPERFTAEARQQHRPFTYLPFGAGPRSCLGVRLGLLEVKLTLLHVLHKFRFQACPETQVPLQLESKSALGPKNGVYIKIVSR

IC50 [µM] | Structure (SMILES)
0.23 | CC(C)(C)/N=C(\NC#N)Nc1cccc(/C(=N/OCCCCC(=O)O)c2cccnc2)c1
0.4 | CC(C)(C)/N=C(\NC#N)Nc1cccc(/C(=C\CCC(=O)O)c2cccnc2)c1
0.23 | CC(C)(C)Nc1c(Nc2cccc(/C(=C\CCCC(=O)O)c3cccnc3)c2)c(=O)c1=O
0.004 | O=C(O)CCC/C=C(/c1cccnc1)c1cccc(N/C(=N\C2CCCC2)NC(=O)c2ccccc2)c1
0.31 | O=C(O)CCC/C=C(/c1cccnc1)c1cccc(N/C(=C/[N+](=O)[O-])NC2CCCCC2)c1
0.005 | CC(C)(C)/N=C(\NC#N)Nc1cccc(/C(=C\CCCCCC(=O)O)c2cccnc2)c1
0.006 | CC(C)(C)/N=C(\NC#N)Nc1cccc(/C(=C\CCCCC(=O)O)c2cccnc2)c1
0.025 | CC(C)C/N=C(/NC#N)Nc1cccc(/C(=C\CCCC(=O)O)c2cccnc2)c1
0.04 | CC(C)(C)NC(=O)Nc1cccc(/C(=C\CCCC(=O)O)c2cccnc2)c1
3.9 | N#CN/C(=N/C1CC1)Nc1ccc(/C(=C\CCCC(=O)O)c2cccnc2)cc1
3.9 | N/C(=N/C1CCCC1)Nc1cccc(/C(=C\CCCC(=O)O)c2cccnc2)c1
0.003 | N#CN/C(=N/C12CC3CC(CC(C3)C1)C2)Nc1cccc(/C(=C\CCCC(=O)O)c2cccnc2)c1
2.9 | CN(C)CC/N=C(/NC#N)Nc1cccc(/C(=C\CCCC(=O)O)c2cccnc2)c1
0.003 | CC(C)(C)/N=C(\Nc1cccc(/C(=C\CCCC(=O)O)c2cccnc2)c1)NS(=O)(=O)c1ccccc1
0.25 | C/N=C(/NC#N)Nc1cccc(/C(=C\CCCC(=O)O)c2cccnc2)c1
0.005 | CC(C)(C)/N=C(\NC#N)Nc1cccc(/C(=N\OCCCCC(=O)O)c2cccnc2)c1
0.2 | CC(C)C/N=C(/NC(N)=O)Nc1cccc(/C(=C\CCCC(=O)O)c2cccnc2)c1
0.025 | CC(C)(C)/N=C(\Nc1cccc(/C(=C\CCCC(=O)O)c2cccnc2)c1)NS(C)(=O)=O
0.026 | CN(C)/C(=N/c1cccc(/C(=C\CCCC(=O)O)c2cccnc2)c1)NC#N
0.022 | CC(C)(C)/N=C(/S)Nc1cccc(/C(=C\CCCC(=O)O)c2cccnc2)c1
0.003 | N#CN/C(=N/C1CCCCC1)Nc1cccc(/C(=C\CCCC(=O)O)c2cccnc2)c1
0.32 | N#CN/C(=N/Cc1cccnc1)Nc1cccc(/C(=C\CCCC(=O)O)c2cccnc2)c1
0.93 | CC(C)C/N=C(\Nc1cccc(/C(=C\CCCC(=O)O)c2cccnc2)c1)Nc1nn[nH]n1
0.43 | N#CN/C(N)=N\c1cccc(/C(=C\CCCC(=O)O)c2cccnc2)c1
0.011 | N#CN/C(=N/Cc1ccccc1)Nc1cccc(/C(=C\CCCC(=O)O)c2cccnc2)c1

Organism: Homo sapiens
Test: In vitro activity expressed as EC50 for inhibition of collagen induced platelet aggregation.
Format: functional

EC50 [µM] | Structure (SMILES)
17 | CC(C)(C)/N=C(\NC#N)Nc1cccc(/C(=N/OCCCCC(=O)O)c2cccnc2)c1
13 | CC(C)(C)/N=C(\NC#N)Nc1cccc(/C(=C\CCC(=O)O)c2cccnc2)c1
59 | CC(C)(C)Nc1c(Nc2cccc(/C(=C\CCCC(=O)O)c3cccnc3)c2)c(=O)c1=O
16 | O=C(O)CCC/C=C(/c1cccnc1)c1cccc(N/C(=N\C2CCCC2)NC(=O)c2ccccc2)c1
15 | O=C(O)CCC/C=C(/c1cccnc1)c1cccc(N/C(=C/[N+](=O)[O-])NC2CCCCC2)c1
1.7 | CC(C)(C)/N=C(\NC#N)Nc1cccc(/C(=C\CCCCCC(=O)O)c2cccnc2)c1
3.7 | CC(C)(C)/N=C(\NC#N)Nc1cccc(/C(=C\CCCCC(=O)O)c2cccnc2)c1
0.35 | CC(C)C/N=C(/NC#N)Nc1cccc(/C(=C\CCCC(=O)O)c2cccnc2)c1
0.12 | CC(C)(C)NC(Nc1cccc(/C(=C\CCCC(=O)O)c2cccnc2)c1)=C(C#N)C#N
0.5 | N#CN/C(=N/C1CCCC1)Nc1cccc(/C(=C\CCCC(=O)O)c2cccnc2)c1
9 | CC(C)(C)NC(=O)Nc1cccc(/C(=C\CCCC(=O)O)c2cccnc2)c1
42 | N#CN/C(=N/C1CC1)Nc1ccc(/C(=C\CCCC(=O)O)c2cccnc2)cc1
21 | N/C(=N/C1CCCC1)Nc1cccc(/C(=C\CCCC(=O)O)c2cccnc2)c1
0.5 | N#CN/C(=N/C12CC3CC(CC(C3)C1)C2)Nc1cccc(/C(=C\CCCC(=O)O)c2cccnc2)c1
6.8 | CN(C)CC/N=C(/NC#N)Nc1cccc(/C(=C\CCCC(=O)O)c2cccnc2)c1
3.3 | CC(C)(C)/N=C(\Nc1cccc(/C(=C\CCCC(=O)O)c2cccnc2)c1)NS(=O)(=O)c1ccccc1

EC50 [µM] | Structure (SMILES)
0.46 | C/N=C(/NC#N)Nc1cccc(/C(=C\CCCC(=O)O)c2cccnc2)c1
5.2 | CC(C)(C)/N=C(\NC#N)Nc1cccc(/C(=N\OCCCCC(=O)O)c2cccnc2)c1
12 | CC(C)C/N=C(/NC(N)=O)Nc1cccc(/C(=C\CCCC(=O)O)c2cccnc2)c1
31 | N#CN/C(=N/C1CCCCC1)Nc1ccc(/C(=C\CCCC(=O)O)c2cccnc2)cc1
6.1 | CC(C)(C)/N=C(\Nc1cccc(/C(=C\CCCC(=O)O)c2cccnc2)c1)NS(C)(=O)=O
1 | CN(C)/C(=N/c1cccc(/C(=C\CCCC(=O)O)c2cccnc2)c1)NC#N
2 | CC(C)(C)/N=C(/S)Nc1cccc(/C(=C\CCCC(=O)O)c2cccnc2)c1
5.8 | N#CN/C(=N/C1CCCCC1)Nc1cccc(/C(=C\CCCC(=O)O)c2cccnc2)c1
0.69 | CC(C)CC/N=C(/NC#N)Nc1cccc(/C(=C\CCCC(=O)O)c2cccnc2)c1
6.9 | N#CN/C(=N/Cc1cccnc1)Nc1cccc(/C(=C\CCCC(=O)O)c2cccnc2)c1
22 | CC(C)C/N=C(\Nc1cccc(/C(=C\CCCC(=O)O)c2cccnc2)c1)Nc1nn[nH]n1
1 | N#CN/C(N)=N\c1cccc(/C(=C\CCCC(=O)O)c2cccnc2)c1
1.6 | N#CN/C(=N/Cc1ccccc1)Nc1cccc(/C(=C\CCCC(=O)O)c2cccnc2)c1
48 | CC(C)(C)/N=C(\NC#N)Nc1cccc(/C(=C/CCCC(=O)O)c2cccnc2)c1
0.31 | CC(C)(C)N/C(=N\C#N)Nc1cccc(/C(=C\CCCC(=O)O)c2cccnc2)c1 [TERBOGREL]
